Test results taken from ChEMBL document CHEMBL1150201, “Verbascoside isolated from Lantana camara, an inhibitor of protein kinase C” (J Nat Prod, 1991).
The source made the active and inactive calls. The rule behind the calls is not given here.

What was measured:
L1210 [1] = assay: Antiproliferative activity against mouse L1210 cells after 48 hrs by coulter counting analysis; type: functional, cell-based; settings: L1210, 48 h
Summary of the method: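 L1210 cells seeded at 10^4 per well in DMEM with 10% fetal calf serum, 4 mM glutamine and penicillin/streptomycin, with compound added from DMSO. Grown 2 days at 37° in 5% CO₂, then counted in a Coulter counter. Cultures were logarithmically growing at plating; n = 6. IC₅₀ taken from linear regression lines.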

L1210 [2] = assay: Cytotoxicity against mouse L1210 cells at 25 uM by MTT assay; type: functional, cell-based
Summary of the method: (§1)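 MTT colorimetric assay after Mosmann, measuring reduction of the tetrazolium to blue formazan by viable cells, read photometrically. Treated cells were compared with the same number of untreated cells.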

[3] = molecular target: T1, Protein kinase C (PKC) (Rattus norvegicus) (UniProt P05696+P68403+P09216+P63319+P09215+Q64617+Q9WTQ0+P09217); assay: (§2) Inhibition of rat brain PKC by mixed micellar assay
Summary of the method: (§3)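 PKC purified from rat brain, 0.5 µg per tube. Medium was 20 mM Tris/HCl pH 7.5, 10 mM MgCl₂, 200 µg/ml histone IIIS, micelles of 700 µM phosphatidylserine and 180 µM 1,2-dioleine in 0.3% Triton X-100, 0.2 mM CaCl₂, 100 µM ATP with [γ-³²P]-ATP and compound in DMSO. After 3 min at 30°, TCA-precipitated material was filtered and counted. Activity without micelles/CaCl₂ subtracted; 6 replicates.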

Protein kinase C (PKC) [4] = assay: as §2; summary of the method: as §3
Protein kinase C (PKC) [5] = assay: Displacement of [gamma32P]ATP from rat brain PKC by competitive Lineweaver-Burke plot analysis
Summary of the method: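 Rat brain PKC (0.5 µg) in the mixed-micelle assay with histone fixed at 200 µg/ml and ATP varied. Inhibitor levels were 0, 5, 10 and 15 µM. Data were analysed as double-reciprocal plots. Apparent Ki came from line intersections by unweighted least-squares fit.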

Protein kinase C (PKC) [6] = assay: Inhibition of rat brain PKC using histone type 3-S as substrate by noncompetitive Lineweaver-Burke plot analysis
[7] = molecular target: T1, Protein kinase C (PKC) (Rattus norvegicus); assay: Displacement of [3H]PDBu from rat brain PKC at 1 mM by scintillation counting
Summary of the method: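 PKC incubated 1 h at 30° in 250 µl of 50 mM Tris/HCl pH 7.4 with 1 mM CaCl₂, 39.2 nM [³H]-PDBu and 50 µg/ml PKC, plus compound. Nonspecific binding defined with 100-fold excess unlabelled PDBu. Diluted with ice-cold buffer, filtered on glass fiber, washed 3 times, bound radioactivity by scintillation counting.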

Protein kinase C (PKC) [8] = assay: Inhibition of rat brain PKC catalytic domain by mixed micellar assay
Summary of the method: (§4)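 Catalytic fragment made by incubating PKC for 10 min at 30° with 1 µg/ml trypsin, giving calcium- and lipid-independent activity. It was then assayed in the mixed-micelle histone phosphorylation assay, varying ATP or histone.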

[9] = molecular target: T1, Protein kinase C (PKC) (Rattus norvegicus); assay: Displacement of [gamma32P]ATP from rat brain PKC catalytic domain by competitive Lineweaver-Burke plot analysis; summary of the method: as §4
[10] = molecular target: T1, Protein kinase C (PKC) (Rattus norvegicus); assay: Inhibition of rat brain PKC catalytic domain using histone type 3-S as substrate by noncompetitive Lineweaver-Burke plot analysis; summary of the method: as §4
LSTRA = assay: Inhibition of protein tyrosine kinase in mouse LSTRA cells assessed as formation of [32P]phosphotyrosine at 100 uM by gel electrophoresis; type: cell-based
[11] = Inhibition of PKA at 100 uM
L1210 [12] = assay: Cytotoxicity against mouse L1210 cells at 10 uM by MTT assay; type: functional, cell-based; summary of the method: as §1

IC50 (L1210 [1])	Activity [3]	IC50 (Protein kinase C (PKC) [4])	Ki (Protein kinase C (PKC) [5])	Ki (Protein kinase C (PKC) [6])	inhibition [7]	IC50 (Protein kinase C (PKC) [8])	Activity [9]	Activity [10]	inhibition [11]	Compound	Activity (L1210 [2])	inhibition (LSTRA)	Activity (L1210 [12])
23.5 µM	–	–	–	–	–	–	–	–	–	C[C@H]1CNCCN1S(=O)(=O)c1cccc2cnccc12	inactive	–	–
13 µM	Dose-dependent effect	25 µM	22 µM	28 µM	9%	21 µM	Active	Active	< 10%	C[C@@H]1O[C@@H](O[C@@H]2[C@@H](O)[C@H](OCCc3ccc(O)c(O)c3)O[C@H](CO)[C@H]2OC(=O)/C=C/c2ccc(O)c(O)c2)[C@H](O)[C@H](O)[C@H]1O [ACETOSIDE]	–	< 10%	inactive
